Test results reported in ChEMBL document CHEMBL1140578, “Solid-phase synthesis and biological evaluation of a uridinyl branched peptide urea library” (2007).
Values after ≈ are worked out from the molar mass of the structure shown. Active and inactive are the calls of the source. The rule behind the calls is not given here.

Tests used:
[1] = test system: Mycobacterium tuberculosis; assay: Antituberculosis activity against Mycobacterium tuberculosis H37Rv by micro-broth dilution method; format: functional
Procedure, shortened: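 M. tuberculosis H37Rv grown in Middlebrook 7H9 ADC medium and tested by microbroth dilution per CLSI guidelines, with 2×10^4 bacteria per well. Compounds were dissolved and diluted in DMSO (4 μl into 196 μl). The primary screen used 20, 10 and 5 μg/ml based on recovered yield. Resynthesized compounds were run as 1:1 serial dilutions from 200 to 1.56 μg/ml to give MIC90. Controls were no drug and isoniazid.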

[2] = test system: Bacillus anthracis; assay: Antimicrobial activity against Bacillus anthracis Sterne; format: functional, organism-based
[3] = test system: Bacillus subtilis; assay: Antimicrobial activity against Bacillus subtilis; format: functional, organism-based
[4] = test system: Escherichia coli; assay: Antimicrobial activity against Escherichia coli K12; format: functional, organism-based
[5] = test system: Enterococcus faecalis; assay: Antimicrobial activity against Enterococcus faecalis; format: functional, organism-based
[6] = test system: Staphylococcus aureus; assay: Antimicrobial activity against methicillin-susceptible Staphylococcus aureus; format: functional, organism-based

## CC(=O)c1cccc(NC(=O)N[C@@H](Cc2c[nH]c3ccccc23)C(=O)N[C@@H](CNC(=O)[C@@H](N)CC(N)=O)C(=O)NC[C@H]2O[C@@H](n3ccc(=O)[nH]c3=O)[C@H](O)[C@@H]2O)c1
[1]
  MIC90: > 200 µg/mL
[2]
  Activity: inactive
[3]
  Activity: inactive
[4]
  Activity: inactive
[5]
  Activity: inactive
[6]
  Activity: inactive

## CCCNC(=O)N[C@@H](Cc1c[nH]c2ccccc12)C(=O)N[C@@H](CNC(=O)[C@@H](N)Cc1c[nH]c2ccccc12)C(=O)NC[C@H]1O[C@@H](n2ccc(=O)[nH]c2=O)[C@H](O)[C@@H]1O
[1]
  MIC90: 100 µg/mL (≈ 127 µM)
[2]
  Activity: inactive
[3]
  Activity: inactive
[4]
  Activity: inactive
[5]
  Activity: inactive
[6]
  Activity: inactive

## CSCC[C@H](NC(=O)NCCc1ccccc1)C(=O)N[C@@H](CNC(=O)[C@@H](N)Cc1ccc([N+](=O)[O-])cc1)C(=O)NC[C@H]1O[C@@H](n2ccc(=O)[nH]c2=O)[C@H](O)[C@@H]1O
[1]
  MIC90: 100 µg/mL (≈ 125 µM)
[2]
  Activity: inactive
[3]
  Activity: inactive
[4]
  Activity: inactive
[5]
  Activity: inactive
[6]
  Activity: inactive

## CCCCCCNC(=O)N[C@@H](Cc1c[nH]c2ccccc12)C(=O)N[C@@H](CNC(=O)[C@@H](N)Cc1c[nH]c2ccccc12)C(=O)NC[C@H]1O[C@@H](n2ccc(=O)[nH]c2=O)[C@H](O)[C@@H]1O
[1]
  MIC90: 25 µg/mL (≈ 30.2 µM)
[2]
  Activity: inactive
[3]
  Activity: inactive
[4]
  Activity: inactive
[5]
  Activity: inactive
[6]
  Activity: inactive

## COc1ccc(NC(=O)N[C@@H](Cc2ccc(O)cc2)C(=O)N[C@@H](CNC(=O)[C@@H](N)Cc2ccc([N+](=O)[O-])cc2)C(=O)NC[C@H]2O[C@@H](n3ccc(=O)[nH]c3=O)[C@H](O)[C@@H]2O)cc1
[1]
  MIC90: 12.5 µg/mL (≈ 15 µM)
[2]
  Activity: inactive
[3]
  Activity: inactive
[4]
  Activity: inactive
[5]
  Activity: inactive
[6]
  Activity: inactive

## CC(=O)c1cccc(NC(=O)N[C@@H](Cc2c[nH]c3ccccc23)C(=O)N[C@@H](CNC(=O)[C@@H](N)Cc2c[nH]c3ccccc23)C(=O)NC[C@H]2O[C@@H](n3ccc(=O)[nH]c3=O)[C@H](O)[C@@H]2O)c1
[1]
  MIC90: 50 µg/mL (≈ 57.9 µM)
[2]
  Activity: inactive
[3]
  Activity: inactive
[4]
  Activity: inactive
[5]
  Activity: inactive
[6]
  Activity: inactive

## COc1ccc(NC(=O)N[C@@H](Cc2c[nH]c3ccccc23)C(=O)N[C@@H](CNC(=O)[C@@H](N)Cc2c[nH]c3ccccc23)C(=O)NC[C@H]2O[C@@H](n3ccc(=O)[nH]c3=O)[C@H](O)[C@@H]2O)cc1
[1]
  MIC90: 12.5 µg/mL (≈ 14.7 µM)
[2]
  Activity: inactive
[3]
  Activity: inactive
[4]
  Activity: inactive
[5]
  Activity: inactive
[6]
  Activity: inactive

## CCCCCCNC(=O)N[C@@H](Cc1ccc(O)cc1)C(=O)N[C@@H](CNC(=O)[C@@H](N)Cc1c[nH]c2ccccc12)C(=O)NC[C@H]1O[C@@H](n2ccc(=O)[nH]c2=O)[C@H](O)[C@@H]1O
[1]
  MIC90: 12.5 µg/mL (≈ 15.5 µM)
[2]
  Activity: inactive
[3]
  Activity: inactive
[4]
  Activity: inactive
[5]
  Activity: inactive
[6]
  Activity: inactive

## N[C@@H](Cc1c[nH]c2ccccc12)C(=O)NC[C@H](NC(=O)[C@H](Cc1c[nH]c2ccccc12)NC(=O)NCCc1ccccc1)C(=O)NC[C@H]1O[C@@H](n2ccc(=O)[nH]c2=O)[C@H](O)[C@@H]1O
[1]
  MIC90: 50 µg/mL (≈ 58.9 µM)
[2]
  Activity: inactive
[3]
  Activity: inactive
[4]
  Activity: inactive
[5]
  Activity: inactive
[6]
  Activity: inactive
